The list is not random: actives were taken first. Their share in the collection is about 3.7%.
CFTR F508del cor: CFTR F508del correction in bronchial cells; CFBE cells, YFP halide quenching; stimulated with forskolin plus potentiator P3; % fluorescence drop versus neutral controls; activity (quench increase), % at 7.58 µM; hit rate 0.36% among 350,000; AID 720511;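 active = mean added fluorescence quench of at least 8% versus neutral control, with both replicates also reaching 8%; inconclusive = only one of the mean or replicate conditions met; inactive = mean below 8% and not both replicates reaching 8%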;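 note: cells transiently co-express mutant CFTR-F508del with the halide-sensitive YFP; corrector assay measuring rescue of mutant channel to the surface after 24 h compound exposure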
ERAP1 inh: ERAP1 (human) enzyme inhibition | hit rate 0.15% among 340,000 | AID 652197 | recombinant ERAP1, Leu-AMC fluorescence, 60 min | inhibition, % at 10.7 µM | Q9NZ08;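 active = mean replicate inhibition of at least 30%, or all replicates individually reaching that 30% level; inactive = mean below 30% and not every replicate reaching it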;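 note: 0% = neutral control wells and 100% = L-leucinethiol positive control wells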
E-selectin induc: E-selectin induction on HUVECs. hit rate 0.37% among 260,000. P16581. HUVEC E-selectin immunofluorescence imaging; normalized: neutral wells 0, TNF-alpha wells 100. activation, % at 7.58 µM;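 active = mean E-selectin-positive cell signal at least 10% of the positive control, reached in at least 60% of replicates, without over 20% cell loss; inconclusive = no rule given, readout overlaps actives, possibly toxicity-flagged; inactive = the rest, including those meeting only one limit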
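Material: HUVEC primary endothelial cells; Amount: 3,000 cells per well; Dosing: single concentration; Medium: EGM-2 growth medium on 0.1% gelatin-coated wells; Read-out basis: percent E-selectin-positive cells; Signal: immunofluorescence imaging; Control set: TNF-alpha, DMSO.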
DENV2 CPE rescue: inhibitors of DENV2 cytopathic effect; DENV2-infected cells, cytopathic effect rescue, plate reader; CPE inhibition, % at 9.99 µM; hit rate 1.7% among 350,000; AID 651640; in the data active = CPE inhibition above about 20%, passing the limit was not always enough; inconclusive = no clear call, values can overlap the other calls; tested in BHK-21 cells;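 note: 0% = median of neutral control wells and 100% = median of positive control wells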
FGF22 binding: FGF22 (human) thermal shift binding; recombinant FGF22 thermal shift, SYPRO orange fluorescence; percent of sucrose octasulfate shift, DMSO zero; AID 651658; hit rate 1.5% among 340,000; activity (Tm shift, normalised), % at 9.99 µM; Q9HCT0;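 active = mean Tm shift, scaled 0 neutral to 100 positive control, at about 1.3% or above, every replicate too, limit read from the data; inconclusive = no clear call, values can overlap the other calls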
Target sequence (Q9HCT0 whole entry, looked up): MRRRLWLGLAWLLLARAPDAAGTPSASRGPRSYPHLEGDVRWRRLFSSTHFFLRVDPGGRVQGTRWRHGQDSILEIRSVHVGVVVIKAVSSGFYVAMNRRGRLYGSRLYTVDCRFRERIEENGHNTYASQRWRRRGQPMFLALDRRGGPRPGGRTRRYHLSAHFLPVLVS
* hit, by the source's call; ? = inconclusive; · = no result shown.

SMILES	CFTR F508del cor	ERAP1 inh	E-selectin induc	DENV2 CPE rescue	FGF22 binding
CO[C@H]1CN(C)C(=O)c2ccc(NC(=O)Nc3ccc(C(F)(F)F)cc3)cc2OC[C@@H](C)NC[C@H]1C	2.0	-3.9	0.4	-6.3	-0.4
O=C(CN1CCOCC1)NCC[C@H]1CC[C@@H](NS(=O)(=O)c2ccc(F)cc2)[C@@H](CO)O1	-0.1	-1.6	-1.9	4.5	0.0
COc1ccc(C2c3ccc4ccccc4c3Oc3ncn(CCO)c(=N)c32)cc1OC (configuration not stated)	·	-1.7	·	·	·
CO[C@H]1/C=C/O[C@@]2(C)Oc3c(C)c(O)c4c(O)c(c5c(c4c3C2=O)NC2(CCN(CC(C)C)CC2)N=5)=NC(=O)/C(C)=C\C=C\[C@H](C)[C@H](O)[C@@H](C)[C@@H](O)[C@@H](C)[C@H](OC(C)=O)[C@@H]1C	0.5	-2.9	·	109.7*	0.4
O=[N+]([O-])c1cccnc1N1CCN(Cc2ccc3c(c2)OCO3)CC1	-3.6	0.4	1.5	34.3*	-0.2
C/C=C/c1ccc2c(c1)O[C@@H](CN(C)C(=O)C1CCOCC1)[C@@H](C)CN([C@H](C)CO)S2(=O)=O	-1.4	-0.2	0.3	-2.7	0.1
Cc1ccc(N(C)S(=O)(=O)c2cccc(C(=O)Nc3ccc(N4CCOCC4)cc3)c2)cc1	0.7	1.5	·	9.2	-0.3
COc1cccc(S(=O)(=O)N(C)C[C@H]2Oc3cc(C#CCN(C)C)ccc3S(=O)(=O)N([C@H](C)CO)C[C@@H]2C)c1	-4.4	-3.9	-0.1	10.1	0.7
CC(C)(C)Nc1nc2cc([N+](=O)[O-])ccc2o1	0.8	·	3.8	4.4	0.0
COc1cc(-c2noc(C)c2/C=C/c2cccc([N+](=O)[O-])c2)cc(OC)c1OC	7.4	2.8	-0.2	5.1	0.2
O=C(NCC[C@H]1CC[C@@H](NC(=O)Nc2cc(F)ccc2F)[C@@H](CO)O1)Nc1ccc(F)cc1	-1.7	-0.1	1.0	1.6	-0.1
Cc1cccc(NC(=O)c2cc(C)nc3ccccc23)c1	3.1	-2.6	61.0*	-0.4	0.1
O=C(NCc1cccnc1)c1c(O)c2cccc3c2n(c1=O)CCC3	-1.6	-1.7	·	-1.3	43.1*
O=C(Nc1cccc(Cl)c1)c1csc(COCCO)n1	1.2	-4.5	-0.2	-2.7	0.0
COc1ccc(C#Cc2ccc([C@H]3[C@@H](CO)N4CCCCN(C(=O)c5ccncc5)C[C@H]34)cc2)cc1	-2.8	-0.3	-0.1	47.0*	-0.5
CC=Cc1ccc2n(c1=O)C[C@H]1[C@H](CO)[C@@H](C(=O)NCCC)N(C(=O)CC)[C@@H]21 (mixture of isomers)	-1.2	-2.0	0.2	16.3	-0.1
CCOc1ccc2nc(N/C(N)=N/C(=S)Nc3ccc(C)c(C)c3)nc(C)c2c1	0.7	-5.5	·	108.1*	0.4
CCOc1cccc2sc(N(CCCN(C)C)C(=O)c3ccc(S(=O)(=O)N(C)c4ccccc4)cc3)nc12	3.7	-1.7	1.0	7.0	43.5*
COc1ccc(NC(=O)Nc2ccc3c(c2)[C@@H]2C[C@@H](CC(=O)NCc4ccc5c(c4)OCO5)O[C@H](CO)[C@@H]2O3)cc1	-1.1	1.6	0.5	-0.2	0.1
CCN(CC)C(=O)c1ncn(C)c1C(=O)N(CC)CC	-3.7	107.3*	·	3.6	0.0
O=C(N[C@H]1CC[C@@H](CCNC(=O)C2CCCCC2)O[C@@H]1CO)c1ccncc1	1.6	-1.4	0.1	23.6*	0.0
COc1ccc(NC(=O)Nc2cccc3c2O[C@H](CN(C)Cc2ccc(C(F)(F)F)cc2)[C@@H](C)CN([C@@H](C)CO)C3=O)cc1	-1.6	0.8	0.0	-0.8	-0.1
COc1ccc(NC(=O)Nc2ccc3c(c2)CC(=O)N([C@@H](C)CO)C[C@@H](C)[C@H](CN(C)Cc2ccc(Cl)c(Cl)c2)O3)cc1	4.0	·	-1.3	-1.6	-0.1
CN1C(=O)c2cc(NC(=O)NC3CCCC3)ccc2OC[C@@H]2O[C@H](CC(=O)O)CC[C@H]21	-2.9	-2.0	0.1	57.1*	-0.2
NC(=O)C(=O)N/N=C/c1c[nH]c2ccc(Br)cc12	3.3	3.8	·	-12.0	-0.5
SMILES	CFTR F508del cor	ERAP1 inh	E-selectin induc	DENV2 CPE rescue	FGF22 binding
O=C(C1CCCC1)N1CCC(CC2CC(c3cccc(Br)c3)=NO2)(C(=O)NCC2CCCCC2)CC1 (configuration not stated)	1.3	-6.3	-0.2	52.8*	0.1
Nc1ccc(C(=O)NN2C(=O)[C@H](Cl)C2c2ccc(Cl)cc2)cc1 (some centres not stated)	6.4	-0.8	0.5	8.7	1.6*
C[C@H]1CN([C@@H](C)CO)C(=O)c2cc(C#CCN(C)C)cnc2O[C@H]1CN(C)Cc1ccc(F)cc1	1.9	6.1	-0.3	32.1*	-0.1
O=C(CSc1nc(C(F)(F)F)cc(=O)[nH]1)N1CCOCC1	-1.0	1.7	6.9	-4.5	-0.3
Clc1ccccc1OCCCn1ccnc1	2.6	0.7	0.2	17.9	0.1
Cc1ccnc(NS(=O)(=O)c2ccc(NC(=O)/C=C/c3ccccc3)cc2)n1	1.6	-3.1	·	5.6	-0.3
COc1ccc(S(=O)(=O)Nc2cccc3c2O[C@@H](CN(C)C(=O)Nc2ccc4c(c2)OCO4)[C@@H](C)CN([C@H](C)CO)C3=O)cc1	0.6	1.5	?	21.4*	0.3
Cc1ccc(NC(=O)O/N=C/c2ccc(F)cc2)cc1	-2.1	-1.9	0.1	4.8	0.2
O=C(O)C[C@@H]1C[C@@H]2c3cc(NS(=O)(=O)c4ccc(F)cc4)ccc3O[C@@H]2[C@H](CO)O1	-0.7	0.3	0.0	16.9	·
COc1ccc(C(=O)Nc2cnc(NC(=O)c3cccs3)cc2C)cc1	-1.2	-5.2	33.3*	12.3	-0.1
C[C@@H]1CN([C@H](C)CO)C(=O)c2cc(/C=C/c3ccccc3)cnc2O[C@@H]1CN(C)C	0.5	3.1	0.5	4.1	0.0
C[C@H]1CN([C@@H](C)CO)S(=O)(=O)c2ccc(C#CC3CC3)cc2O[C@@H]1CN(C)Cc1ccncc1	3.4	-0.5	-0.1	41.7*	-0.7
C[C@@H]1CN([C@@H](C)CO)C(=O)Cc2cc(NC(=O)Nc3ccc4c(c3)OCO4)ccc2O[C@H]1CN(C)C(=O)Nc1ccccc1	1.0	·	-0.3	-5.9	-0.1

Source: PubChem (Broad Institute)
